The logP is a log measure of how a compound divides between an organic and an aqueous phase. One may read the IC50 as the concentration that gives 50% inhibition. A lower IC50 goes with greater potency in that assay.

Data on 14 compounds can be found in ChEMBL document CHEMBL3734737, “Synthesis and Evaluation of a Radioiodinated Tracer with Specificity for Poly(ADP-ribose) Polymerase-1 (PARP-1) in Vivo” (J Med Chem, 2015).

A short description of data set [1]: Octanol-water partition coefficient, log P of the compound at 0.5 to 1.5 mg/ml by HPLC method. Type of data set: physicochemical. The procedure, abridged: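 Samples of 0.5–1.5 mg/mL in MeCN/PBS were run in triplicate on reverse-phase C18 HPLC. The gradient was PBS/MeCN at 1.0 mL/min, with PBS at pH 4.0, 7.4 and 10.0. Retention times were calibrated against seven standards of known chromatographic hydrophobicity index (CHI) to give non-ionized CHI, from which log P was derived.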

Another data set has as its target albumin (Homo sapiens, UniProt P02768). The data set is described as follows: Protein binding to human serum albumin at 0.5 to 1.5 mg/ml by HPLC method. In kind it is ADME. The settings on record: read-out: PPB (converted).
Data set [2] concerns the target Poly [ADP-ribose] polymerase 1 (Homo sapiens, UniProt P09874). The data set is described as follows: Inhibition of PARP1 (unknown origin) incubated for 10 mins using biotinylated NAD+ and activated DNA by colorimetric assay.
Data set [3] is described as follows: Drug level in solid feces of human U87MG-Luc2 cells xenografted CD1 mouse at 0.8 to 1.1 MBq, iv after 30 mins by gamma counting method. The settings on record: in vivo, 0.5 h, TDE = time-dependent effect. Type of data set: ADME, organism-based. The procedure, abridged:
(§1)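 Female 7–11 week CD1 nude mice carrying subcutaneous U87MG-Luc2 flank xenografts (5×10^6 cells; used 21–30 days post-implant) got a tail-vein bolus of 0.8–1.1 MBq [123I]-tracer in 10% EtOH/0.9% saline. They were killed by CO2 at 30 min (n=3). Tissues were fixed in formaldehyde, weighed and gamma counted. Background was subtracted and %ID/g was derived from a dose-stock control.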
(Xenograft models place foreign cells or tissue in a host animal.)

The nature of data set [4]: Drug level in small bowel matter of human U87MG-Luc2 cells xenografted CD1 mouse at 0.8 to 1.1 MBq, iv after 30 mins by gamma counting method. In kind it is ADME, organism-based. Particulars: in vivo, 0.5 h; call rule not given here. The procedure, abridged:
as §1

In a further data set the test system is Brain. Briefly: Drug level in brain of human U87MG-Luc2 cells xenografted CD1 mouse at 0.8 to 1.1 MBq, iv after 30 mins by gamma counting method. In kind it is ADME, organism-based. The settings on record: in vivo, 0.5 h. The procedure, abridged:
as §1

The subject of the next data set is Liver. Briefly: Drug level in liver of human U87MG-Luc2 cells xenografted CD1 mouse at 0.8 to 1.1 MBq, iv after 30 mins by gamma counting method. The settings on record: in vivo, 0.5 h. In kind it is ADME, organism-based. The procedure, abridged: as §1
Data set [5] is described as follows: Intrinisc clerarance in human liver microsomes assessed as residual compound level at 60 uM preincubated for 10 mins followed by NADPH addition in KH2PO4 at pH 7.4 by LC-MS method. Type of data set: ADME. The settings on record: read-out: CLH. Background: Liver microsomes are a subcellular fraction often used to study metabolism.
Data set [6] is described as follows: Metabolic stability in black-6 mouse plasma assessed as residual compound level at 250 uM incubated for 20 hrs by LC-MS method. Type of data set: ADME, cell-free. The settings on record: read-out: Stability. The procedure, abridged:
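Plasma was taken from EDTA-treated female black-6 mouse blood. Compound (10 μL of 250 μM stock into 50 μL plasma; DMSO <1%) was held at room temperature for 0 or 20 h. It was MeOH-precipitated and measured by LC-MS (SIM) against an internal standard, as % parent relative to a no-plasma control. Three experiments, ± SD.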

Chain of Poly [ADP-ribose] polymerase 1 (P09874 whole entry): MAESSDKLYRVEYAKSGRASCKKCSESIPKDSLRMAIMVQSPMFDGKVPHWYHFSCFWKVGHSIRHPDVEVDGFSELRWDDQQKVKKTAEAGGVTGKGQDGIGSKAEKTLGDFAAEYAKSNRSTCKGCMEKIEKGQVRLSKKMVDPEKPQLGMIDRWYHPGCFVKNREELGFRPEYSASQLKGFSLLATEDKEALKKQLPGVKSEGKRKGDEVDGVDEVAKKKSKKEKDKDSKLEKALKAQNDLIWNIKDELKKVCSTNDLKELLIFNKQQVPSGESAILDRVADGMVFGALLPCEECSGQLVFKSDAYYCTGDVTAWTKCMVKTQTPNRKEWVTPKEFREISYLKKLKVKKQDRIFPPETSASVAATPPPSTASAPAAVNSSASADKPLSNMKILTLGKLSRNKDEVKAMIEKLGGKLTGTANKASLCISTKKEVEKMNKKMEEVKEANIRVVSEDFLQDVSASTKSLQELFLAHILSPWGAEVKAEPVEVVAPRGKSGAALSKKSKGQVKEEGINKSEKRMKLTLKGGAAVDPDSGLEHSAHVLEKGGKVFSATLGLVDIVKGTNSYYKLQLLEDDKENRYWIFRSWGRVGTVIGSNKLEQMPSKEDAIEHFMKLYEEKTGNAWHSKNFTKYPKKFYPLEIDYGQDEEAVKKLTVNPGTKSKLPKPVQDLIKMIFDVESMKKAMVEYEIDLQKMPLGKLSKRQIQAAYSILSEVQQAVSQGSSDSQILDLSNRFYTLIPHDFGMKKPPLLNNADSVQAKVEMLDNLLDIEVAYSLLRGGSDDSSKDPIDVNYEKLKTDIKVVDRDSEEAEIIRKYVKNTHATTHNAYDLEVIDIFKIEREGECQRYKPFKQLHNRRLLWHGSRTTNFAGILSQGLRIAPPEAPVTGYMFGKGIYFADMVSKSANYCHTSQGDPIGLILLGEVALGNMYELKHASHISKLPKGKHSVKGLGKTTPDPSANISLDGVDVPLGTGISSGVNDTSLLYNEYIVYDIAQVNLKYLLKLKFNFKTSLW
Chain of albumin (P02768 whole entry): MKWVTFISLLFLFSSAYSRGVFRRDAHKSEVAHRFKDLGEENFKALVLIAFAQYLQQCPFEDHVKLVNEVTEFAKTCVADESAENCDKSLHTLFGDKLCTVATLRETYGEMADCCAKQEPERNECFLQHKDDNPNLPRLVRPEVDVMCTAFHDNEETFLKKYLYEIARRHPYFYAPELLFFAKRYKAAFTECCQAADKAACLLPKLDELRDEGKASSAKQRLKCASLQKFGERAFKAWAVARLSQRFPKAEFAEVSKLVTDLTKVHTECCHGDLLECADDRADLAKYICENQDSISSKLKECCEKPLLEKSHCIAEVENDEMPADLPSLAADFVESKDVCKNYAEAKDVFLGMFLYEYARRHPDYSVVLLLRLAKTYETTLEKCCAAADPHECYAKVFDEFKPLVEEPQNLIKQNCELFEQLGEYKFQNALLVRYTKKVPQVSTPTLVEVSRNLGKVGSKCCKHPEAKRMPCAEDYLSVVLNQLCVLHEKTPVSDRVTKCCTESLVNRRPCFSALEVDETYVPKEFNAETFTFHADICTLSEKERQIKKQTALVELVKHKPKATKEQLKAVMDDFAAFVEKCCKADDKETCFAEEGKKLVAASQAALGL

On to `COc1ccc(C(=O)N2CCN(C(=O)c3cc(Cc4n[nH]c(=O)c5ccccc45)ccc3F)CC2)cc1I`, for which the logP in data set [1] came out at 2.95. The fraction unbound at albumin is 0.035. The compound also registered an IC50 in data set [2] of 17.6 nM.

Compound `O=C(COc1ccc(I)cc1)N1CCN(C(=O)c2cc(Cc3n[nH]c(=O)c4ccccc34)ccc2F)CC1` had a logP in data set [1] of 3.25. Besides, at albumin, the fraction unbound was 0.019. This compound yielded an IC50 in [2] of 3 nM.

Take `O=C(c1ccc([123I])cc1)N1CCN(C(=O)c2cc(Cc3n[nH]c(=O)c4ccccc34)ccc2F)CC1`: the Drug uptake result in data set [3] was “tde”; in [4], “Active”; in the data set with Brain, “Not Active”; in the data set with Liver it was “Active”.

The compound `O=C(Cc1cccc(I)c1)N1CCN(C(=O)c2cc(Cc3n[nH]c(=O)c4ccccc34)ccc2F)CC1` gave a lipophilicity (logP) in [1] of 3.13. Also, the fraction unbound at albumin is 0.025. Further, the IC50 in data set [2] worked out at 5.8 nM.

Turning to `Cc1ccc(C(=O)N2CCN(C(=O)c3cc(Cc4n[nH]c(=O)c5ccccc45)ccc3F)CC2)cc1I`, in data set [1], the logP amounted to 3.23. Besides, the fraction unbound at albumin is 0.024. Also, the IC50 in [2] was 16.9 nM.

`O=C(c1ccc(I)cc1)N1CCN(C(=O)c2cc(Cc3n[nH]c(=O)c4ccccc34)ccc2F)CC1`: in [5], the microsomal CLint at 60 µM came to 85 µL/min/mg. This compound also returned a logP in data set [1] of 3. The remaining at 20 h, 250 µM in data set [6] is 98%. Further, on albumin, the fraction unbound is 0.038.

Turning to `O=C(c1cccc(I)c1)N1CCN(C(=O)c2cc(Cc3n[nH]c(=O)c4ccccc34)ccc2F)CC1`, in [1], the logP is 2.97. For the same compound, the fraction unbound at albumin is 0.039.

For `O=C(c1cc(Cc2n[nH]c(=O)c3ccccc23)ccc1F)N1CCN(S(=O)(=O)c2ccc(I)cc2)CC1`, the logP in [1] is more than 3.25. For the same compound, the fraction unbound at albumin was 0.016. The compound further yielded an IC50 in [2] of 22.6 nM.

As for `O=C1CN=C(c2ccccn2)c2cc(Br)ccc2N1` [BROMAZEPAM], at albumin, the fraction unbound was 0.4.

For the compound `CCCC1O[C@@H]2C[C@H]3[C@@H]4CCC5=CC(=O)C=C[C@]5(C)[C@H]4[C@@H](O)C[C@]3(C)[C@]2(C(=O)CO)O1` (some centres not stated) [BUDESONIDE], at albumin, the fraction unbound is 0.12.

For `NC(=O)N1c2ccccc2C=Cc2ccccc21` [CARBAMAZEPINE], the fraction unbound on albumin was 0.25.

`COC(=O)C1=C(C)NC(C)=C(C(=O)OCCN(C)Cc2ccccc2)C1c1cccc([N+](=O)[O-])c1` (configuration not stated) [NICARDIPINE]: the fraction unbound on albumin is 0.05.

Turning to `CNC(=C[N+](=O)[O-])NCCSCc1csc(CN(C)C)n1` [NIZATIDINE], on albumin, the fraction unbound was 0.65.

For `O=C(c1cc(Cc2n[nH]c(=O)c3ccccc23)ccc1F)N1CCN(C(=O)C2CC2)CC1` [OLAPARIB], the microsomal CLint at 60 µM in [5] came to 29 µL/min/mg. For the same compound, in [1], the logP turned out to be 1.95.
